Measurements of several laboratories.
Lines come from different studies, so protocols differ.
Target: Serine/threonine-protein kinase 24 (STK24, Homo sapiens, UniProt Q9Y6E0)

SMILES | assay | system | setting | measurement | value
CCN1CCN(Cc2ccc(NC(=O)c3ccc(C)c(Oc4ccnc5[nH]ccc45)c3)cc2C(F)(F)F)CC1 | target engagement in cells, inhibitor, chemoproteomics | Huh-7 | 1 µM | inhibition | -56%
COc1cc(/C=C/C(=O)CC(=O)/C=C/c2ccc(O)c(OC)c2)ccc1O | enzyme activity, inhibitor |  | 1 µM | activity vs control | 91%
O=C1Nc2ccc(Cl)cc2C1=Cc1cc(Cl)c(O)c(Cl)c1 | cell-free assay |  | 0.5 µM | remaining signal | 104%
CNC(=O)c1cc(Oc2ccc(NC(=O)Nc3ccc(Cl)c(C(F)(F)F)c3)cc2)ccn1 | enzyme activity, inhibitor |  | 0.3 µM | inhibition | -9%
O=C(Nc1cnn(-c2csc(C(=O)NC3COC3)c2)c1)Nc1ccccc1Cl | enzyme activity, inhibitor |  | 5 µM | remaining activity | 113%
O=C(O)c1cc(-c2ccc(C3CCNCC3)cc2)c2ccc(-c3ccc(C(F)(F)F)cc3)cc2c1 | cell-free assay, competition with immobilised ligand |  | 1 µM | remaining binding | 100%
COc1cc2ncnc(Nc3ccc(Oc4ccccc4)cc3C)c2cc1OC | enzyme activity, inhibitor |  | 1 µM | inhibition | 9%
Cn1c2c(c3ccc(Cl)c(Cl)c31)C(C#N)C(C)(C)NC2=O (stereo not drawn) | thermal stability, DSF |  | 10 µM | ΔTm | 0.6 °C
CNCc1ccccc1-c1csc([C@@H](C)Nc2nc(C)nc3cc(OC)c(OC)cc23)c1 | cell-free assay, competition with immobilised ligand |  | 1 µM | remaining binding | 100%
CC/C(=N\NC(=O)NCc1cccc(O)c1)c1ccc(O)c(C)c1O | enzyme activity, inhibitor |  | 0.1 µM | inhibition | 4.3%
C[C@@H](c1cccc(C#N)c1)n1cc(Cl)cc(C(N)=O)c1=N | cell-free assay, competition with immobilised ligand |  | 1 µM | remaining binding | 100%
Cc1cc(NC(=O)c2cccc3cc(-c4cccc5[nH]nc(N)c45)ccc23)ccc1F | enzyme activity, inhibitor |  | 0.1 µM | activity vs control | 116%
COc1ccc2c(O[C@@H]3C[C@H]4C(=O)N[C@]5(C(=O)O)CC5/C=C\CCCCC[C@H](NC(=O)OC5CCCC5)C(=O)N4C3)cc(-c3csc(NC(=O)C(C)C)n3)nc2c1C (stereo partly drawn) | cell-free assay, competition with immobilised ligand |  | 1 µM | remaining binding | 100%
CCCS(=O)(=O)Nc1ccc(F)c(C(=O)c2c[nH]c3ncc(-c4ccc(Cl)cc4)cc23)c1F | enzyme activity, inhibitor |  | 1 µM | inhibition | < 20%
O=C(Nc1cccnn1)N1CCC(=Cc2cccc(Oc3ccc(C(F)(F)F)cn3)c2)CC1 | cell-free assay, competition with immobilised ligand |  | 1 µM | remaining binding | 100%
CN1CCC2(CC1)NC(=O)c1c(c3ccc(Cl)c(Cl)c3n1C)C2C#N (racemic) | thermal stability, DSF |  | 10 µM | ΔTm | -0.6 °C
O=C(Nc1cnc(Oc2ccc(F)cc2)nc1)N1CCc2ncccc2[C@@H]1c1ccc(F)cc1 | cell-free assay, competition with immobilised ligand |  | 1 µM | remaining binding | 77%
COc1cc(Nc2c(C#N)cnc3cc(OCCCN4CCN(C)CC4)c(OC)cc23)c(Cl)cc1Cl | cell-free assay |  | 0.5 µM | remaining signal | 11%
